Reference: ChEMBL document CHEMBL4673366, “Cyclic Phosphopantothenic Acid Prodrugs for Treatment of Pantothenate Kinase-Associated Neurodegeneration” (J Med Chem, 2020)
Activity calls are given as the source filed them. The calls are words filed in the database; no cut-off is given here.

Experiments:
[1] = Induction of Coenzyme A regeneration in human IMR-32 PANK2 knockdown cells at 50 uM for 24 hrs by HPLC analysis relative to control; format: functional
In short: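 PANK2-knockout neuroblastoma cells were grown in MEM with 10% FBS and 1 µg/mL puromycin and seeded at 0.2×10⁶ cells/well. After 72 h, they were dosed at 50 µM in DMSO (final 0.1%) at 37 °C. Washed, frozen pellets were reconstituted in ammonium acetate (pH 5.1) with internal standard, and free CoA was measured by LC-MS/MS. Intracellular volume was taken as 2 µL/10⁶ cells; results are fold over vehicle-treated cells.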

IMR-32 [2] = experiment: Increase in tubulin acetylation in human IMR-32 PANK2 knockdown cells at 50 uM for 48 hrs by Western blot analysis; format: functional
IMR-32 [3] = experiment: Increase in histone H3 acetylation in human IMR-32 PANK2 knockdown cells at 50 uM for 48 hrs by Western blot analysis; format: functional
IMR-32 [4] = experiment: Decrease in lipid droplet content in human IMR-32 PANK2 knockdown cells at 10 uM for 48 hrs by Nile red staining based inverted microscopic analysis; format: functional
In short: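 PANK2-knockout neuroblastoma cells were treated for 48 h, then fixed and stained with 100 ng/mL Nile Red. Cells were imaged on an inverted microscope at 60×, and lipid droplet content was quantified by plate fluorimetry. Data are mean ± sd of two biological replicates, each in duplicate; two-tailed paired Student's t-test.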

[5] = Effect on free coenzyme A level in C57BL6 mouse brain at 500 mg/kg, po administered as single dose measured after 1 hr UPLC quadrupole-time-of-flight mass spectrometry (Rvb =100%); format: functional
In short: (§1)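 C57BL6 mice, three per time point, received one oral 500 mg/kg dose of isotopically labeled prodrug, and brains were taken at 0, 1, 6 and 24 h. Brains were homogenized in water (3 mL/g), protein was precipitated with MeOH, and dried supernatant was reconstituted in 10 mM ammonium acetate (pH ~5). Analysis was UPLC-QTOF MS in positive ESI, scoring labeled CoA (+6, +4 amu) as a share of free CoA.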

[6] = Effect on free coenzyme A level in C57BL6 mouse brain at 500 mg/kg, po administered as single dose measured after 6 hr UPLC quadrupole-time-of-flight mass spectrometry (Rvb =100%); format: functional; in short: as §1
[7] = Effect on free coenzyme A level in C57BL6 mouse brain at 500 mg/kg, po administered as single dose measured after 24 hrs UPLC quadrupole-time-of-flight mass spectrometry (Rvb =100%); format: functional; in short: as §1

## COC(=O)CCNC(=O)[C@@H]1OP(=O)(OCOC(=O)C(C)(C)C)OCC1(C)C (mixture of isomers)
[1]
  fold change (FC): 180
IMR-32 [2]
  Activity: Active
IMR-32 [3]
  Activity: Active
IMR-32 [4]
  inhibition: Active
[5]
  Activity: 100%
[6]
  Activity: 92%
[7]
  Activity: 85%
